Test results published in ChEMBL document CHEMBL3808283, “Biological Characterization and in Vivo Assessment of the Activity of a New Synthetic Macrocyclic Antifungal Compound” (J Med Chem, 2016).
≈ marks a conversion by molar mass, not a printed value. Calls of active or inactive are those of the source. No cut-off for these calls is given here.

Legend:
Candida albicans [1] = assay: Antifungal activity against Candida albicans ATCC 60193 measured at 24 hrs by broth dilution assay; type: functional; details: ATCC 60193, 24 h
In short: (§1)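 EUCAST broth microdilution, including the update for non-fermenting yeasts (Cryptococcus, Geotrichum), on clinical and reference yeast isolates. Incubated at 37 °C and read at 24, 48 and 72 h. MIC taken as the lowest concentration with no visible growth. For Cryptococcus and Geotrichum, MICs were read only once growth was visible in the control row.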

Candida albicans [2] = assay: Upregulation of CDR2 gene expression in Candida albicans SC5314 at 3 uM after 15 to 45 mins by qRT-PCR method; type: functional, organism-based
In short: (§2)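 Log-phase C. albicans treated at 3 µM. RNA extracted with glass-bead disruption, then DNase-treated (10 µg per preparation). Target gene CT values were normalized to an endogenous reference. Fold change calculated as mean normalized expression of samples relative to a selected control.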

Candida albicans [3] = assay: Upregulation of orf19.6873.1 gene expression in Candida albicans SC5314 at 3 uM after 45 mins by microarray method relative to control; type: functional
In short: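 Log-phase cultures in liquid YEPD were exposed to 3 µM compound (final) for 15 or 45 min, with untreated controls sampled at the same times, in three biological replicates. Total RNA was extracted by glass-bead/phenol-chloroform disruption and integrity-checked. One-color Cy3-labelled cRNA (600 ng) was hybridized for 17 h at 65 °C to 8 × 15K arrays, and fold change was taken versus control.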

Candida albicans [4] = assay: Antifungal activity against Candida albicans 15T measured at 72 hrs by broth dilution assay; type: functional; in short: as §1
[5] = Antifungal activity against Geotrichum silvicola up to 96 hrs by broth dilution assay; type: functional
Candida albicans [6] = assay: Antifungal activity against fluconazole-susceptible Candida albicans ATCC 90028 in immunocompetent Balb/c mouse candidiasis model assessed as reduction in CFU count in spleen at 20 to 40 mg/kg/day, ip regime measured on day 7 post infection; type: functional, organism-based
In short: (§3)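 Immunocompetent BALB/c mice, 10 per strain group, injected in the lateral tail vein with 7 × 10^4 CFU of C. albicans in 200 µL sterile saline. Compound given ip daily, 100 µL of 0.1 mg/mL in DMSO/PEG 400 2:1; fluconazole control ip at 8 mg/kg/day. On day 7, spleen and kidneys were excised, weighed and homogenized in saline, then plated on YPD agar for 2 days at 30 °C. Read-out CFU/g; Wilcoxon rank-sum test, P<0.05.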

Candida tropicalis [7] = assay: Antifungal activity against Candida tropicalis 86E measured at 48 hrs by broth dilution assay; type: functional; in short: as §1
Candida tropicalis [8] = assay: Antifungal activity against Candida tropicalis 86E measured at 72 hrs by broth dilution assay; type: functional; in short: as §1
Candida albicans [9] = assay: Upregulation of LCB4 gene expression in Candida albicans SC5314 at 3 uM after 45 mins by microarray method relative to control; type: functional
In short: (§4)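 Log-phase C. albicans SC5314 in liquid YEPD exposed to 3 µM final for 15 or 45 min; untreated controls taken at the same time points. Three biological replicates. RNA extracted by glass-bead/phenol-chloroform method and integrity checked. One-color Cy3-labeled cRNA (600 ng) hybridized 17 h at 65 °C to 8 × 15K arrays. Expression expressed as fold change versus control.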

Candida albicans [10] = assay: Upregulation of CRZ2 gene expression in Candida albicans SC5314 at 3 uM after 45 mins by microarray method relative to control; type: functional; in short: as §4
Candida albicans [11] = assay: Upregulation of CDR1 gene expression in Candida albicans SC5314 at 3 uM after 15 to 45 mins by qRT-PCR method; type: functional, organism-based; in short: as §2
Candida albicans [12] = assay: Upregulation of RTA2 gene expression in Candida albicans SC5314 at 3 uM after 15 mins by microarray method relative to control; type: functional; in short: as §4
Candida albicans [13] = assay: Antifungal activity against azole-resistant Candida albicans isolate DSY296 in immunocompetent Balb/c mouse candidiasis model assessed as reduction in CFU count in spleen at 40 mg/kg/day, ip regime measured on day 7 post infection; type: functional, organism-based
In short: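 Immunocompetent BALB/c mice, 10 per strain group, received 7 × 10^4 CFU of C. albicans in 200 µL saline via the lateral vein. Drug was given i.p. daily at 40 mg/kg/day as a 0.1 mg/mL solution in DMSO/PEG 400 (2:1), 100 µL per dose. On day 7, spleen and kidneys were weighed, homogenized, and plated on YPD agar (2 days, 30 °C) for CFU/g. Analysis used Wilcoxon rank-sum, P<0.05.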

Candida albicans [14] = assay: Antifungal activity against azole-susceptible Candida albicans isolate DSY294 in immunocompetent Balb/c mouse candidiasis model assessed as reduction in CFU count in spleen at 40 mg/kg/day, ip regime measured on day 7 post infection; type: functional, organism-based; in short: as §3

C/C=C/CNC(=N)NCCCCCCCCN1CCCCCCCCNC(=N)NC1=O
MIC (Candida albicans [1]): 5 µM (≈ 2.18 µg/mL) | Activity (Candida albicans [2]): Active | fold change (FC) (Candida albicans [3]): 1.9 | MIC (Candida albicans [4]): 5 µM (≈ 2.18 µg/mL) | Activity [5]: Active | Activity (Candida albicans [6]): Active | MIC (Candida tropicalis [7]): 5 µM (≈ 2.18 µg/mL) | MIC (Candida tropicalis [8]): 5 µM (≈ 2.18 µg/mL) | fold change (FC) (Candida albicans [9]): 3.69 | fold change (FC) (Candida albicans [10]): 2.66 | Activity (Candida albicans [11]): Active | fold change (FC) (Candida albicans [12]): 3.07 | Activity (Candida albicans [13]): Active | Activity (Candida albicans [14]): Active
